In ChEMBL document CHEMBL4673221, “Furanoflavones pongapin and lanceolatin B blocks the cell cycle and induce senescence in CYP1A1-overexpressing breast cancer cells” (Bioorg Med Chem, 2018):
pIC50: −log10 of the molar value.

How the values were obtained:
MCF7 = assay: Induction of cellular senescence in human MCF7 cells over expressing CYP1A assessed as increase in beta-gal-positive cells at 2 times of EC50 concentration incubated for 96 hrs by microscopic assay relative to control; assay type: functional
How it was run: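 MCF7-1A1 cells were seeded at 25,000 per well and stabilised for 24 h, then treated for 96 h. Cells were fixed for 10 min at room temperature and stained for β-galactosidase at 37 °C without CO2 for 48 h. The percentage of blue-stained cells was counted by phase-contrast microscopy against untreated cultures.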

Cytochrome P450 2B6 = target: T1, Cytochrome P450 2B6 (Homo sapiens, UniProt P20813); assay: Inhibition of human CYP2B6 expressed in Sacchrosomes by fluorescence based assay; assay type: ADME
T1 sequence (P20813 whole entry): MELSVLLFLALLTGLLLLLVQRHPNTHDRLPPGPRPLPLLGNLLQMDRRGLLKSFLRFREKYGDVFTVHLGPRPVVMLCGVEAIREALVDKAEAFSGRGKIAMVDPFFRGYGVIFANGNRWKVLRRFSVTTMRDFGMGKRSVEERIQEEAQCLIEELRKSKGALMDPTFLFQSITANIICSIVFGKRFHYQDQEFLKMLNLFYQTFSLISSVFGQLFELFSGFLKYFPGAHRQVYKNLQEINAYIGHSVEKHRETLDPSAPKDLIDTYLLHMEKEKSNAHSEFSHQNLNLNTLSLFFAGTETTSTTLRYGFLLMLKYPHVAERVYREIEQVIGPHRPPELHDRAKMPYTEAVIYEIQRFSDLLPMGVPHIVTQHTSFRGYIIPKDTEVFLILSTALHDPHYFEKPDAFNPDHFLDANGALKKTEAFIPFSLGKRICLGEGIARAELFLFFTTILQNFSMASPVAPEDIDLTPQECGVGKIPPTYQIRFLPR

Cytochrome P450 3A4 = Cytochrome P450 3A4 (Homo sapiens, UniProt P08684); assay: Inhibition of human CYP3A4 expressed in Sacchrosomes using dibenzylfluorescein as substrate by fluorescence based assay; assay type: ADME
Chain of Cytochrome P450 3A4 (P08684 whole entry): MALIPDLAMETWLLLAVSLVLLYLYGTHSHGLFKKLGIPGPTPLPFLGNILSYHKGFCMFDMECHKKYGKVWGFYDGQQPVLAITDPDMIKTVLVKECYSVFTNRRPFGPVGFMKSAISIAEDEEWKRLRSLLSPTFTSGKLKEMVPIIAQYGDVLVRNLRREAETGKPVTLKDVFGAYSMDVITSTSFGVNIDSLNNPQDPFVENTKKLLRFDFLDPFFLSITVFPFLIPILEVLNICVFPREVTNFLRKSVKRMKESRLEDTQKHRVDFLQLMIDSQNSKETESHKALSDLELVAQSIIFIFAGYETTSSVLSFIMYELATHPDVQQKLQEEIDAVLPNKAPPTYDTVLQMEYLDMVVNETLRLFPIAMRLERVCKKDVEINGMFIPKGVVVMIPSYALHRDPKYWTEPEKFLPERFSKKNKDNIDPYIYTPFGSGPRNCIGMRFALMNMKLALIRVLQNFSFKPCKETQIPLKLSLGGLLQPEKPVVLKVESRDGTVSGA

Homo sapiens = species: Homo sapiens; assay: Selectivity ratio IC50 for inhibition of human CYP1B1 expressed in HEK293 cells toIC50 for Inhibition of CYP1A1 expressed in HEK293 cells; assay type: cell-based
Cytochrome P450 1A2 = target: T2, Cytochrome P450 1A2 (Homo sapiens, UniProt P05177); assay: Inhibition of human CYP1A2 expressed in Sacchrosomes using 3-cyano-7-ethoxycoumarin as substrate by fluorescence based assay; assay type: ADME
T2 sequence (P05177 whole entry): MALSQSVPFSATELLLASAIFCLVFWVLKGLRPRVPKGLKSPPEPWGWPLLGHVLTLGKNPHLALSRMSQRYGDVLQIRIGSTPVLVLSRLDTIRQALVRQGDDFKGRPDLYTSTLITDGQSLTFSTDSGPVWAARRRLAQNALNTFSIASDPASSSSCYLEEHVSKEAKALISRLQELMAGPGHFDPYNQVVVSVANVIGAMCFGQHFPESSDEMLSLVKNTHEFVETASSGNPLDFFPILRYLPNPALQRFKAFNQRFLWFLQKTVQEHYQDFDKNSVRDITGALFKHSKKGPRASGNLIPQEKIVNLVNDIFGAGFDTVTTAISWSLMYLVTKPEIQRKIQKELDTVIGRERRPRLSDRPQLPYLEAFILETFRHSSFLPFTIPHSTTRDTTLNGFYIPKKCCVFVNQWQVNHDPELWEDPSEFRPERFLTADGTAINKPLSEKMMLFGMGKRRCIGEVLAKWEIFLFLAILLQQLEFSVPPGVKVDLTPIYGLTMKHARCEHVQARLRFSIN

Cytochrome P450 2D6 = Cytochrome P450 2D6 (Homo sapiens, UniProt P10635); assay: Inhibition of human CYP2D6 expressed in Sacchrosomes using 7-ethoxy-methyloxy-3-cyanocoumarin as substrate by fluorescence based assay; assay type: ADME
Chain of Cytochrome P450 2D6 (P10635 whole entry): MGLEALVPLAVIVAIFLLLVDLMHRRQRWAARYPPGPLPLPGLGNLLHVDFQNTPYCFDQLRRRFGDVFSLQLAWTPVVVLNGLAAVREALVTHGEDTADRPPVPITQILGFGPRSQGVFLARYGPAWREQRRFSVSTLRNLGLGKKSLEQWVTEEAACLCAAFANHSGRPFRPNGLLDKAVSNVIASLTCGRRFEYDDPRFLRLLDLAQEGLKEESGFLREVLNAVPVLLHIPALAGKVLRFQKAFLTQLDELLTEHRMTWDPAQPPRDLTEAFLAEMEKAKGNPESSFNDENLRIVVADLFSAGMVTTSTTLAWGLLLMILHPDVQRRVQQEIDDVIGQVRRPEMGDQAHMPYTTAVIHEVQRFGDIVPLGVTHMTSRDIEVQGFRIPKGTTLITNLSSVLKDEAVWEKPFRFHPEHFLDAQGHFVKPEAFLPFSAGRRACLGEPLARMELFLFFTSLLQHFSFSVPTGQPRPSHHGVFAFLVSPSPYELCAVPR

Cytochrome P450 1B1 = target: T3, Cytochrome P450 1B1 (Homo sapiens, UniProt Q16678); assay: Inhibition of human CYP1B1 expressed in sacchrosomes using 7-ethoxyresorufin as substrate by fluorescence based assay; assay type: ADME
T3 sequence (Q16678 whole entry): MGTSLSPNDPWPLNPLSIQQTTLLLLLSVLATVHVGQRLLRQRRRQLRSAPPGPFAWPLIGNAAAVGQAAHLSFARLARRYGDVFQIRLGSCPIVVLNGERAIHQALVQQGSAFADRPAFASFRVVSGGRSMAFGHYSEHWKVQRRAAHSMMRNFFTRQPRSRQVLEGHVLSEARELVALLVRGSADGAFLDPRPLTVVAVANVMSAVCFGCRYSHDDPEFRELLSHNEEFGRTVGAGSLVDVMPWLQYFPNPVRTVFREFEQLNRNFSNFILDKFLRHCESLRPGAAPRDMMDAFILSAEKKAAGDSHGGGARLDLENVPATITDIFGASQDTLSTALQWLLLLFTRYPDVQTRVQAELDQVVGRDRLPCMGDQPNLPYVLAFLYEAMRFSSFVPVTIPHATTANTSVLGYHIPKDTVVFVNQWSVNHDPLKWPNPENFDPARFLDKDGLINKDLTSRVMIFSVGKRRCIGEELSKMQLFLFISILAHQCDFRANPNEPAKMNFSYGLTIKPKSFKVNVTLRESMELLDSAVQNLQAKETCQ
How it was run: (§1)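 Enzymes were microsomal preparations isolated from recombinant baker's yeast (Sacchrosomes). Compounds were screened at 10 μM for percent inhibition, and IC50 values were also determined. Values are mean ± SD of three independent experiments. Alpha-naphthoflavone served as the positive control.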

Cytochrome P450 1A1 = target: T4, Cytochrome P450 1A1 (Homo sapiens, UniProt P04798); assay: Inhibition of human CYP1A1 expressed in sacchrosomes using 7-ethoxyresorufin as substrate by fluorescence based assay; how it was run: as §1
T4 sequence (P04798 whole entry): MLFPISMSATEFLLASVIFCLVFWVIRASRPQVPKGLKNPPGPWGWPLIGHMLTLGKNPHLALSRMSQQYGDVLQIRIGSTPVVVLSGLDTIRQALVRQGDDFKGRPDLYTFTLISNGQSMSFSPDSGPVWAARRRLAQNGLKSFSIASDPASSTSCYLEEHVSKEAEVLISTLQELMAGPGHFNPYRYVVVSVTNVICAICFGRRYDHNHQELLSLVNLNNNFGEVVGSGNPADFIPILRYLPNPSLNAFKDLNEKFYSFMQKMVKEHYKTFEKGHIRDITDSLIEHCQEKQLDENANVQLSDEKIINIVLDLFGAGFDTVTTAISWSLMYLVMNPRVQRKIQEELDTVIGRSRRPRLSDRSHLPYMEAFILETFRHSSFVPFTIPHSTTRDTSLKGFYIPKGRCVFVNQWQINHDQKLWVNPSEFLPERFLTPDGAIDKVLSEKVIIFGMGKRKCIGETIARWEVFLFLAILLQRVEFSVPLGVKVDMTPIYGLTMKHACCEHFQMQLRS

Compound	Activity (MCF7) [%]	pIC50 (Cytochrome P450 2B6)	pIC50 (Cytochrome P450 3A4)	Ratio IC50 (Homo sapiens)	pIC50 (Cytochrome P450 1A2)	pIC50 (Cytochrome P450 2D6)	pIC50 (Cytochrome P450 1B1)	pIC50 (Cytochrome P450 1A1)
O=c1cc(-c2ccccc2)oc2c1ccc1occc12 [LANCEOLATIN B]	60	< 4.70	< 4.70	19.5	6.73	< 4.70	6.54	7.12
COc1c(-c2ccc3c(c2)OCO3)oc2c(ccc3occc32)c1=O [PONGAPIN]	60	< 4.70	< 4.70	53	5.60	< 4.70	6.02	7.15
